Source: ChEMBL document CHEMBL5532695, “4-Trifluoromethyl bithiazoles as broad-spectrum antimicrobial agents for virus-related bacterial infections or co-infections” (RSC Med Chem, 2024)
Converted amounts (≈) assume the structure as drawn. Values belong to the compound of their own block, whether it stands above or below them.

Key:
Staphylococcus aureus [1] = assay: Antibacterial activity against Staphylococcus aureus; format: functional
rhinovirus A16 [2] = assay: microbe, parasite or virus in culture; conditions: Rhinovirus A, HeLa, 48 h
rhinovirus A16 [3] = assay: Antiviral activity against 7 times N-(4'-(Trifluoromethyl)-2-((3-(trifluoromethyl)phenyl)amino)-[4,5'-bithiazol]-2'-yl)benzamide passaged resistance model of Human rhinovirus 16 infected in human HeLa cells assessed as inhibition of viral replication; format: functional, organism-based; conditions: Rhinovirus A
Summary of the method: (§1)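 HeLa cells infected with RVA16 and serially passaged under compound, supernatants harvested at extensive CPE (3–6 dpi), clarified and titrated on HeLa; each passage used prior virus at MOI 0.01, drug concentration doubled when possible; after 7 passages RNA sequenced. Antiviral read-out: HeLa at 33 °C, 48 h, VP3 immunostaining with HRP secondary; EC50 from variable-slope sigmoidal fit.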

rhinovirus A16 [4] = assay: Antiviral activity against 7 times rupintrivir passaged resistance model of Human rhinovirus 16 infected in human HeLa cells assessed as inhibition of viral replication; format: functional, organism-based; conditions: Rhinovirus A; summary of the method: as §1
Enterococcus faecium [5] = assay: Antibacterial activity against Vancomycin resistant Enterococcus faecium SI-3856B assessed as reduction in microbial growth measured after 18 hrs by CLSI based broth microdilution method; format: functional
Summary of the method: (§2)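 Gram-positive clinical isolates; compounds dissolved in DMSO (50 mg mL−1 stock) and diluted in medium; MIC by CLSI broth microdilution in Mueller–Hinton medium, inoculum 5 × 10^4 CFU per well, read after 18 h at 35 ± 2 °C; triplicate.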

Enterococcus faecium [6] = assay: Antibacterial activity against Vancomycin/teicoplanin resistant Enterococcus faecium SI-759 assessed as reduction in microbial growth measured after 18 hrs by CLSI based broth microdilution method; format: functional; summary of the method: as §2
Staphylococcus aureus [7] = assay: Antibacterial activity against methicillin-resistant Staphylococcus aureus ATCC 43300 assessed as reduction in microbial growth measured after 18 hrs by CLSI based broth microdilution method; format: functional; summary of the method: as §2
[8] = Cytotoxicity against human HeLa cells assessed as reduction in cell viability by MTT assay; format: toxicity, cell-based
Summary of the method: (§3)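 MTT viability on HeLa or VeroE6 cells, run in parallel with the antiviral assays. CC50 from variable-slope sigmoidal dose–response regression.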

[9] = tested on: Staphylococcus epidermidis; assay: Bactericidal activity against linezolid-resistant Staphylococcus epidermidis SI-1266 assessed as reduction in microbial growth measured after 18 hrs by CLSI based broth microdilution method; format: functional
Staphylococcus aureus [10] = assay: Bactericidal activity against methicillin-resistant Staphylococcus aureus ATCC 43300 assessed as reduction in microbial growth measured after 18 hrs by CLSI based broth microdilution method; format: functional
Klebsiella pneumoniae = assay: Synergistic antibacterial activity against Klebsiella pneumoniae ATCC 13833 incubated for 18 to 24 hrs in presence of colistin by broth microdilution method; format: functional; conditions: time 18-24 hrs
Staphylococcus warneri [11] = assay: Bactericidal activity against oxacillin-resistant Staphylococcus warneri SI-5/2011 assessed as reduction in microbial growth measured after 18 hrs by CLSI based broth microdilution method; format: functional
[12] = tested on: Staphylococcus haemolyticus; assay: Bactericidal activity against oxacillin-resistant Staphylococcus haemolyticus SI-6/2011 assessed as reduction in microbial growth measured after 18 hrs by CLSI based broth microdilution method; format: functional
Escherichia coli [13] = assay: Synergistic antibacterial activity against Escherichia coli CCUGT incubated for 18 to 24 hrs in presence of colistin by broth microdilution method; format: functional; conditions: time 18-24 hrs
Staphylococcus aureus [14] = assay: Bactericidal activity against Staphylococcus aureus ATCC 25923 assessed as reduction in microbial growth measured after 18 hrs by CLSI based broth microdilution method; format: functional
Summary of the method: (§4)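 MBC by CLSI broth microdilution in Mueller–Hinton medium, triplicate. Inoculum 5 × 10^4 CFU per well. Read after 18 h at 35 ± 2 °C.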

Acinetobacter baumannii [15] = assay: Synergistic antibacterial activity against Acinetobacter baumannii ATCC 17978 incubated for 18 to 24 hrs in presence of colistin by broth microdilution method; format: functional; conditions: time 18-24 hrs
enterovirus D68 = assay: microbe, parasite or virus in culture; conditions: Enterovirus D, HeLa, 48 h
Enterococcus faecium [16] = assay: Bactericidal activity against Vancomycin/teicoplanin resistant Enterococcus faecium SI-759 assessed as reduction in microbial growth measured after 18 hrs by CLSI based broth microdilution method; format: functional
[17] = target: Phosphatidylinositol 4-kinase beta (Homo sapiens, UniProt Q9UBF8); assay: Inhibition of recombinant full length his tagged PI4KB (unknown origin) incubated for 10 mins in presence of ATP by ADP-glo kinase assay
[18] = tested on: Staphylococcus epidermidis; assay: Antibacterial activity against linezolid-resistant Staphylococcus epidermidis SI-1266 assessed as reduction in microbial growth measured after 18 hrs by CLSI based broth microdilution method; format: functional; summary of the method: as §2
Bacillus subtilis [19] = assay: Bactericidal activity against Bacillus subtilis ATCC 6633 assessed as reduction in microbial growth measured after 18 hrs by CLSI based broth microdilution method; format: functional; summary of the method: as §4
Pseudomonas aeruginosa [20] = assay: Synergistic antibacterial activity against Pseudomonas aeruginosa ATCC 27853 incubated for 18 to 24 hrs in presence of colistin by broth microdilution method; format: functional; conditions: time 18-24 hrs
Enterococcus faecium [21] = assay: Antibacterial activity against Vancomycin resistant Enterococcus faecium SI-1831 assessed as reduction in microbial growth measured after 18 hrs by CLSI based broth microdilution method; format: functional; summary of the method: as §2
Enterococcus faecium [22] = assay: Bactericidal activity against Vancomycin resistant Enterococcus faecium SI-3856B assessed as reduction in microbial growth measured after 18 hrs by CLSI based broth microdilution method; format: functional
Enterococcus faecalis [23] = assay: Bactericidal activity against Enterococcus faecalis ATCC 29212 assessed as reduction in microbial growth measured after 18 hrs by CLSI based broth microdilution method; format: functional; summary of the method: as §4
Bacillus subtilis [24] = assay: Antibacterial activity against Bacillus subtilis ATCC 6633 assessed as reduction in microbial growth measured after 18 hrs by CLSI based broth microdilution method; format: functional
Summary of the method: (§5)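 MIC by CLSI broth microdilution in Mueller–Hinton medium, triplicate. Inoculum 5 × 10^4 CFU per well. Compounds taken up in DMSO (50 mg mL−1 stock) and diluted in medium. Read after 18 h at 35 ± 2 °C.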

[25] = tested on: Staphylococcus haemolyticus; assay: Antibacterial activity against oxacillin-resistant Staphylococcus haemolyticus SI-6/2011 assessed as reduction in microbial growth measured after 18 hrs by CLSI based broth microdilution method; format: functional; summary of the method: as §2
Enterococcus faecalis [26] = assay: Antibacterial activity against Enterococcus faecalis ATCC 29212 assessed as reduction in microbial growth measured after 18 hrs by CLSI based broth microdilution method; format: functional; summary of the method: as §5
Streptococcus pyogenes [27] = assay: Bactericidal activity against Streptococcus pyogenes ATCC 12344 assessed as reduction in microbial growth measured after 18 hrs by CLSI based broth microdilution method; format: functional; summary of the method: as §4
Pseudomonas aeruginosa [28] = assay: Synergistic antibacterial activity against colistin resistant MDR Pseudomonas aeruginosa SI-270 incubated for 18 to 24 hrs in presence of colistin by broth microdilution method; format: functional; conditions: time 18-24 hrs
Summary of the method: (§6)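 Minimum antibacterial concentration (MAC) by broth microdilution in Mueller–Hinton medium with a fixed subinhibitory colistin concentration of 2 μg mL−1 against colistin-resistant Gram-negative clinical isolates; inoculum 5 × 10^4 CFU per well, 35 ± 2 °C; triplicate.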

Staphylococcus warneri [29] = assay: Antibacterial activity against oxacillin-resistant Staphylococcus warneri SI-5/2011 assessed as reduction in microbial growth measured after 18 hrs by CLSI based broth microdilution method; format: functional; summary of the method: as §2
Zika virus = assay: microbe, parasite or virus in culture; conditions: Vero C1008, 72 h
Enterococcus faecium [30] = assay: Bactericidal activity against Vancomycin resistant Enterococcus faecium SI-1831 assessed as reduction in microbial growth measured after 18 hrs by CLSI based broth microdilution method; format: functional
[31] = Cytotoxicity against african green monkey Vero E6 cells assessed as reduction in cell viability by MTT assay; format: toxicity, cell-based; conditions: chlorocebus sabaeus, Vero E6 cells (Vero C1008); summary of the method: as §3
Escherichia coli [32] = assay: Synergistic antibacterial activity against colistin resistant mcr-positive Escherichia coli SI-63 incubated for 18 to 24 hrs in presence of colistin by broth microdilution method; format: functional; conditions: time 18-24 hrs; summary of the method: as §6
Staphylococcus aureus [33] = assay: Antibacterial activity against Staphylococcus aureus ATCC 25923 assessed as reduction in microbial growth measured after 18 hrs by CLSI based broth microdilution method; format: functional; summary of the method: as §5
Acinetobacter baumannii [34] = assay: Synergistic antibacterial activity against colistin/carbapenem resistant MDR Acinetobacter baumannii N50 incubated for 18 to 24 hrs in presence of colistin by broth microdilution method; format: functional; conditions: time 18-24 hrs; summary of the method: as §6
Streptococcus pyogenes [35] = assay: Antibacterial activity against Streptococcus pyogenes ATCC 12344 assessed as reduction in microbial growth measured after 18 hrs by CLSI based broth microdilution method; format: functional; summary of the method: as §5

Phosphatidylinositol 4-kinase beta, sequence (Q9UBF8 whole entry): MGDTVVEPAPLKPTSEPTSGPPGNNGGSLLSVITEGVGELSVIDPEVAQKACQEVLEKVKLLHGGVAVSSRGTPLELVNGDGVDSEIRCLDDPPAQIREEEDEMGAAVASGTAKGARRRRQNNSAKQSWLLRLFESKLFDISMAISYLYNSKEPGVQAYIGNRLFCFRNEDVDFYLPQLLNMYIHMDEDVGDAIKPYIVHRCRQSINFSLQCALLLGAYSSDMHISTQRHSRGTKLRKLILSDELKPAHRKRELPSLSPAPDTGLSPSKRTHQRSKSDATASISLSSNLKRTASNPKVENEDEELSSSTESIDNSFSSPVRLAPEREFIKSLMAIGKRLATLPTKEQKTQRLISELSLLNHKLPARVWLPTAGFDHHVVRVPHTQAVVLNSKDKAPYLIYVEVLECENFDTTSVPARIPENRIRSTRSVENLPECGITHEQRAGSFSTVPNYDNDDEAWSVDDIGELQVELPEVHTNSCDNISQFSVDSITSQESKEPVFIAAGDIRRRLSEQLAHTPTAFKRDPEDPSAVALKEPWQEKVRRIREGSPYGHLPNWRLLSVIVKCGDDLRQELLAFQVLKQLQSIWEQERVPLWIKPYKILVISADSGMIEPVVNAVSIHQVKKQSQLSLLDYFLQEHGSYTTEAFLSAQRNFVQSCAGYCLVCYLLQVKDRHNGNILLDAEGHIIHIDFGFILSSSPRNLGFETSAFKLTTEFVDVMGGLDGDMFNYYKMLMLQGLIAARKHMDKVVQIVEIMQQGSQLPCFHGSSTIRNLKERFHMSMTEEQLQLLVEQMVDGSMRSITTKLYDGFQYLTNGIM

MIC (Staphylococcus aureus [1]): 32 µg/mL (≈ 68 µM)
Structure (SMILES): CC(C)(C)C(=O)Nc1nc(C(F)(F)F)c(-c2csc(Nc3cccc(C(=O)O)c3)n2)s1

Structure (SMILES): CCOC(=O)/C=C/[C@H](C[C@@H]1CCNC1=O)NC(=O)[C@@H](CC(=O)[C@@H](NC(=O)c1cc(C)on1)C(C)C)Cc1ccc(F)cc1 [RUPINTRIVIR]
EC50 (rhinovirus A16 [2]): 0.002 µM
EC50 (rhinovirus A16 [3]): 0.005 µM
EC50 (rhinovirus A16 [4]): 0.014 µM

Structure (SMILES): CC(C)(C)C(=O)Nc1nc(C(F)(F)F)c(-c2csc(Nc3cccc(C(F)(F)F)n3)n2)s1
MIC (Enterococcus faecium [5]): > 64 µg/mL
MIC (Enterococcus faecium [6]): 64 µg/mL
MIC (Staphylococcus aureus [7]): 16 µg/mL
CC50 [8]: 31.8 µM
MBC [9]: > 64 µg/mL
MBC (Staphylococcus aureus [10]): > 64 µg/mL
MAC (Klebsiella pneumoniae): 2 µg/mL
MBC (Staphylococcus warneri [11]): > 64 µg/mL
MBC [12]: > 64 µg/mL
MAC (Escherichia coli [13]): 2 µg/mL
MBC (Staphylococcus aureus [14]): > 32 µg/mL
IC50 (rhinovirus A16 [2]): 9.02 µM
MAC (Acinetobacter baumannii [15]): 4 µg/mL
IC50 (enterovirus D68): 6.74 µM
MBC (Enterococcus faecium [16]): > 64 µg/mL
IC50 [17]: Not Active
MIC [18]: > 64 µg/mL
MBC (Bacillus subtilis [19]): 16 µg/mL
MAC (Pseudomonas aeruginosa [20]): >64 µg/mL
MIC (Enterococcus faecium [21]): > 64 µg/mL
MBC (Enterococcus faecium [22]): > 64 µg/mL
MBC (Enterococcus faecalis [23]): 16 µg/mL
MIC (Bacillus subtilis [24]): 8 µg/mL
MIC [25]: > 64 µg/mL
MIC (Enterococcus faecalis [26]): 8 µg/mL
MBC (Streptococcus pyogenes [27]): 8 µg/mL
MAC (Pseudomonas aeruginosa [28]): 64 µg/mL
MIC (Staphylococcus warneri [29]): > 64 µg/mL
IC50 (Zika virus): 6.9 µM
MBC (Enterococcus faecium [30]): > 64 µg/mL
CC50 [31]: 46 µM
MAC (Escherichia coli [32]): 1 µg/mL
MIC (Staphylococcus aureus [33]): 32 µg/mL
MAC (Acinetobacter baumannii [34]): 0.06 µg/mL
MIC (Streptococcus pyogenes [35]): 8 µg/mL
